Legend:
Cytochrome P450 3A4 [1] = target: T1, Cytochrome P450 3A4 (Homo sapiens, UniProt P08684); assay: Drug metabolism of the compound assessed as CYP3A4 (unknown origin)-mediated 1-(2,4-dichlorophenyl)-2-(1H-1,2,4-triazol-1-yl)ethanone formation by LC/MS/MS analysis; assay type: ADME
In short: (§1)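 kcat for M2 formation: trans isomers at 500 nM with CYP3A4 Supersomes (1 pmol) in KPi buffer. 5-min preincubation at 37°C, then NADPH (1 mM final) and 1-min reaction. M2 by LC-MS/MS, m/z 256.0>158.8, ITZ-d5 internal standard, standard curve 0.039–30 nM. kcat = product/time/pmol CYP3A4.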

Cytochrome P450 3A4 [2] = target: T1, Cytochrome P450 3A4; assay: Drug metabolism of the compound assessed as CYP3A4 (unknown origin)-mediated 1-sec-butyl-4-(4-(4-(4-(3-hydroxy-2-oxopropoxy)phenyl)piperazin-1-yl)phenyl)-1H-1,2,4-triazol-5(4H)-one by LC/MS/MS analysis; assay type: ADME
Cytochrome P450 3A4 [3] = target: T1, Cytochrome P450 3A4; assay: Drug metabolism of the compound assessed as CYP3A4 (unknown origin)-mediated 3-(4-(4-(4-(1-sec-butyl-5-oxo-1H-1,2,4-triazol-4(5H)-yl)phenyl)piperazin-1-yl)phenoxy)-2-hydroxypropanal by LC/MS/MS analysis; assay type: ADME
Cytochrome P450 3A4 [4] = target: T1, Cytochrome P450 3A4; assay: Drug metabolism of the compound assessed as purified CYP3A4 (unknown origin)-mediated 3-(4-(4-(4-(1-sec-butyl-5-oxo-1H-1,2,4-triazol-4(5H)-yl)phenyl)piperazin-1-yl)phenoxy)-2-hydroxypropanal by LC/MS/MS analysis in presence of NADPH; assay type: ADME
Cytochrome P450 3A4 [5] = target: T1, Cytochrome P450 3A4; assay: Drug metabolism of the compound assessed as CYP3A4 (unknown origin) coexpressing P450 reductase and cytochrome-b5-mediated 1-(2,4-dichlorophenyl)-2-(1H-1,2,4-triazol-1-yl)ethanone formation at 500 nM after 5 mins by LC/MS analysis in presence of NADPH; assay type: ADME; details: 0.5 µM
Cytochrome P450 3A4 [6] = target: T1, Cytochrome P450 3A4; assay: Drug metabolism of the compound assessed as CYP3A4 (unknown origin) coexpressing P450 reductase and cytochrome-b5-mediated 1-sec-butyl-4-(4-(4-(4-(3-hydroxy-2-oxopropoxy)phenyl)piperazin-1-yl)phenyl)-1H-1,2,4-triazol-5(4H)-one after 5 mins by LC/MS/MS analysis in presence of NADPH; assay type: ADME
Cytochrome P450 3A4 [7] = target: T1, Cytochrome P450 3A4; assay: Drug metabolism of the compound assessed as reconstituted CYP3A4 (unknown origin)-mediated 1-(2,4-dichlorophenyl)-2-(1H-1,2,4-triazol-1-yl)ethanone formation at 500 nM after 5 mins by LC/MS analysis in presence of NADPH; assay type: ADME; details: 0.5 µM
Cytochrome P450 3A4 [8] = target: T1, Cytochrome P450 3A4; assay: Drug metabolism of the compound assessed as purified CYP3A4 (unknown origin)-mediated 1-sec-butyl-4-(4-(4-(4-(3-hydroxy-2-oxopropoxy)phenyl)piperazin-1-yl)phenyl)-1H-1,2,4-triazol-5(4H)-one by LC/MS/MS analysis in presence of NADPH; assay type: ADME
Cytochrome P450 3A4 [9] = target: T1, Cytochrome P450 3A4; assay: Drug metabolism of the compound assessed as CYP3A4 (unknown origin) coexpressing P450 reductase and cytochrome-b5-mediated 3-(4-(4-(4-(1-sec-butyl-5-oxo-1H-1,2,4-triazol-4(5H)-yl)phenyl)piperazin-1-yl)phenoxy)-2-hydroxypropanal after 5 mins by LC/MS/MS analysis in presence of NADPH; assay type: ADME
Cytochrome P450 3A4 [10] = target: T1, Cytochrome P450 3A4; assay: Drug metabolism of the compound assessed as CYP3A4 (unknown origin) coexpressing P450 reductase and cytochrome-b5-mediated 1-sec-butyl-4-(4-(4-(4-(2,3-dihydroxypropoxy)phenyl)piperazin-1-yl)phenyl)-1H-1,2,4-triazol-5(4H)-one formation after 3 mins by LC/MS/MS analysis; assay type: ADME; details: 0.05 h
Cytochrome P450 3A4 [11] = target: T1, Cytochrome P450 3A4; assay: Binding affinity to purified CYP3A4 (unknown origin) coexpressing P450 reductase and cytochrome-b5 by UV-Vis spectrophotometry; assay type: ADME; details: read-out: Ks
Cytochrome P450 3A4 [12] = target: T1, Cytochrome P450 3A4; assay: Drug metabolism of the compound assessed as CYP3A4 (unknown origin) coexpressing P450 reductase and cytochrome-b5-mediated 1-sec-butyl-4-(4-(4-(4-(2,3-dihydroxypropoxy)phenyl)piperazin-1-yl)phenyl)-1H-1,2,4-triazol-5(4H)-one formation after 1 hr by LC/MS/MS analysis; assay type: ADME
Cytochrome P450 3A4 [13] = target: T1, Cytochrome P450 3A4; assay: Drug level of the compound assessed as CYP3A4 (unknown origin) coexpressing P450 reductase and cytochrome-b5-mediated metabolite formation treated with trans-ITZ by LC/MS/MS analysis; assay type: ADME
[14] = Drug metabolism in human assessed as 1-(2,4-dichlorophenyl)-2-(1H-1,2,4-triazol-1-yl)ethanone level in urine at 400 mg, po measured on day 7 by MS/MS analysis; assay type: ADME, organism-based; details: in vivo
In short: (§2)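 Six subjects (5 male, 1 female) received itraconazole 400 mg orally. Urine collected 24 h before dosing, 0–12 and 12–24 h after, then 24–48, 72–96 and 120–144 h, with volume recorded. 5 ml urine extracted with ethyl acetate. M2 measured by MS/MS at transition m/z 256>158.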

[15] = Drug metabolism in human assessed as 1-(2,4-dichlorophenyl)-2-(1H-1,2,4-triazol-1-yl)ethanone level in urine at 400 mg, po measured on day 2 by MS/MS analysis; assay type: ADME, organism-based; details: in vivo; in short: as §2
Cytochrome P450 3A4 [16] = target: T1, Cytochrome P450 3A4; assay: Drug metabolism of the compound assessed as CYP3A4 (unknown origin) coexpressing P450 reductase and cytochrome-b5-mediated 1-(2,4-dichlorophenyl)-2-(1H-1,2,4-triazol-1-yl)ethanone formation by LC/MS/MS analysis; assay type: ADME; in short: as §1
Cytochrome P450 3A4 [17] = target: T1, Cytochrome P450 3A4; assay: Drug level of the compound assessed as CYP3A4 (unknown origin)-mediated metabolite formation treated with N-desalkyl-ITZ by LC/MS/MS analysis; assay type: ADME
In short: (§3)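 Substrate incubated with CYP3A4 Supersomes (100 pmol) in KPi buffer at 37°C for 1 h, with and without NADPH, plus a no-enzyme control. Products by LC/Q-TOF MS, positive ESI, m/z 100–1500, cone 35 V, low-energy (6 eV) and ramped high-energy modes.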

CYP3A4 = CYP3A4 (Homo sapiens, UniProt P08684); assay: Inhibition of CYP3A4 in human liver microsomes using midazolam as substrates at 15 uM after 5 mins by LC/MS analysis in presence of NADPH; assay type: ADME; details: probe midazolam
Cytochrome P450 3A4 [18] = target: T1, Cytochrome P450 3A4; assay: Drug level of the compound assessed as CYP3A4 (unknown origin)-mediated metabolite formation treated with 3'-OH-ITZ by LC/MS/MS analysis; assay type: ADME; in short: as §3
Cytochrome P450 3A4 [19] = target: T1, Cytochrome P450 3A4; assay: Drug level of the compound assessed as CYP3A4 (unknown origin)-mediated metabolite formation treated with cis-ITZ by LC/MS/MS analysis; assay type: ADME; in short: as §3
Cytochrome P450 3A4 [20] = target: T1, Cytochrome P450 3A4; assay: Drug level of the compound assessed as CYP3A4 (unknown origin)-mediated metabolite formation treated with keto-ITZ by LC/MS/MS analysis; assay type: ADME; in short: as §3
[21] = Drug metabolism in human assessed as 1-(2,4-dichlorophenyl)-2-(1H-1,2,4-triazol-1-yl)ethanone level in urine at 400 mg, po measured on day 4 by MS/MS analysis; assay type: ADME, organism-based; details: in vivo; in short: as §2
Cytochrome P450 3A4 [22] = target: T1, Cytochrome P450 3A4; assay: Inhibition of CYP3A4 in human liver microsomes using midazolam as substrates after 5 mins by LC/MS analysis in presence of NADPH; assay type: ADME
In short: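 Pooled HLM (0.025 mg/ml, CYP3A5*3/*3) with midazolam 1 μM in KPi. Inhibitor range 5–1000 nM for trans isomers. 5-min preincubation at 37°C, then NADPH 1 mM final, run for 2 min. Stopped with ethyl acetate, d4-1'-OH-MDZ added as internal standard. IC50 from fit of remaining-activity equation.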

[23] = Drug metabolism in human assessed as 1-(2,4-dichlorophenyl)-2-(1H-1,2,4-triazol-1-yl)ethanone level in urine at 400 mg, po after 24 hrs by MS/MS analysis; assay type: ADME, organism-based; details: in vivo; in short: as §2
Cytochrome P450 3A4 [24] = target: T1, Cytochrome P450 3A4; assay: Drug level of the compound assessed as CYP3A4 (unknown origin) coexpressing P450 reductase and cytochrome-b5-mediated metabolite formation treated with trans-(2S,4S,2'S)-ITZ by LC/MS/MS analysis; assay type: ADME
Cytochrome P450 3A4 [25] = target: T1, Cytochrome P450 3A4; assay: Drug level of the compound assessed as purified CYP3A4 (unknown origin)-mediated metabolite formation treated with trans-(2S,4S,2'S)-ITZ by LC/MS/MS analysis; assay type: ADME

T1 sequence (P08684 whole entry): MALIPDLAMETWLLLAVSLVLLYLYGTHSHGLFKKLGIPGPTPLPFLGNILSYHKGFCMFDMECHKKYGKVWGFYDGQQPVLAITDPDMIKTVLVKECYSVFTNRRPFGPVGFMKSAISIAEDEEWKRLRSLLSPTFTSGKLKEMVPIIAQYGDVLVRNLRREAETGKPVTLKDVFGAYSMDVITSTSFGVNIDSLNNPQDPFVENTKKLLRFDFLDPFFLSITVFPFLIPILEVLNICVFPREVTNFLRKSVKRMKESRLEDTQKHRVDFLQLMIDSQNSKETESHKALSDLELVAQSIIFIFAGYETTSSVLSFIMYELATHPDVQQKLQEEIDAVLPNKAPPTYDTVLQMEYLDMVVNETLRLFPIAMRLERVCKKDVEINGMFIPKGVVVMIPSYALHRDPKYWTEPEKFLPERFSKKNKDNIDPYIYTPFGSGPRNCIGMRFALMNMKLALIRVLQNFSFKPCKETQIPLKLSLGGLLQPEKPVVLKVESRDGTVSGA
Chain of CYP3A4 (P08684 whole entry): as above

CC[C@H](C)n1ncn(-c2ccc(N3CCN(c4ccc(OC[C@@H]5CO[C@@](Cn6cncn6)(c6ccc(Cl)cc6Cl)O5)cc4)CC3)cc2)c1=O
Drug metabolism (Cytochrome P450 3A4 [1]): metabolite_detected
Drug metabolism (Cytochrome P450 3A4 [2]): metabolite_detected
Drug metabolism (Cytochrome P450 3A4 [3]): metabolite_detected

CC[C@H](C)n1ncn(-c2ccc(N3CCN(c4ccc(OC[C@H]5CO[C@](Cn6cncn6)(c6ccc(Cl)cc6Cl)O5)cc4)CC3)cc2)c1=O
Drug metabolism (Cytochrome P450 3A4 [1]): metabolite_detected
Drug metabolism (Cytochrome P450 3A4 [2]): metabolite_detected
Drug metabolism (Cytochrome P450 3A4 [3]): metabolite_detected

CC[C@@H](C)n1ncn(-c2ccc(N3CCN(c4ccc(OC[C@H]5CO[C@](Cn6cncn6)(c6ccc(Cl)cc6Cl)O5)cc4)CC3)cc2)c1=O
Drug metabolism (Cytochrome P450 3A4 [1]): metabolite_detected
Drug metabolism (Cytochrome P450 3A4 [2]): metabolite_detected
Drug metabolism (Cytochrome P450 3A4 [3]): metabolite_detected

CC[C@H](C)n1ncn(-c2ccc(N3CCN(c4ccc(OC[C@H]5CO[C@@](Cn6cncn6)(c6ccc(Cl)cc6Cl)O5)cc4)CC3)cc2)c1=O
Drug metabolism (Cytochrome P450 3A4 [4]): metabolite_detected
Kcat (Cytochrome P450 3A4 [5]): 0.0198 s⁻¹
Drug metabolism (Cytochrome P450 3A4 [6]): metabolite_detected
Kcat (Cytochrome P450 3A4 [7]): 0.0042 s⁻¹
Drug metabolism (Cytochrome P450 3A4 [8]): metabolite_detected
Drug metabolism (Cytochrome P450 3A4 [9]): metabolite_detected
Drug metabolism (Cytochrome P450 3A4 [10]): metabolite_detected

CC[C@@H](C)n1ncn(-c2ccc(N3CCN(c4ccc(OC[C@H]5CO[C@@](Cn6cncn6)(c6ccc(Cl)cc6Cl)O5)cc4)CC3)cc2)c1=O
Kcat (Cytochrome P450 3A4 [5]): 0.0183 s⁻¹
Kcat (Cytochrome P450 3A4 [7]): 0.0041 s⁻¹

CC[C@H](C)n1ncn(-c2ccc(N3CCN(c4ccc(OC[C@@H]5CO[C@](Cn6cncn6)(c6ccc(Cl)cc6Cl)O5)cc4)CC3)cc2)c1=O
Kcat (Cytochrome P450 3A4 [5]): 0.0214 s⁻¹
Kcat (Cytochrome P450 3A4 [7]): 0.0038 s⁻¹

CC[C@@H](C)n1ncn(-c2ccc(N3CCN(c4ccc(OC[C@@H]5CO[C@](Cn6cncn6)(c6ccc(Cl)cc6Cl)O5)cc4)CC3)cc2)c1=O
Kcat (Cytochrome P450 3A4 [5]): 0.0159 s⁻¹
Kcat (Cytochrome P450 3A4 [7]): 0.0032 s⁻¹

O=C(Cn1cncn1)c1ccc(Cl)cc1Cl
Kd (Cytochrome P450 3A4 [11]): 12.8 µM
Drug metabolism (Cytochrome P450 3A4 [12]): metabolite_detected
Drug metabolism (Cytochrome P450 3A4 [13]): metabolite_detected
Drug metabolism [14]: 87 ng
Drug metabolism [15]: 429 ng
Drug metabolism (Cytochrome P450 3A4 [16]): metabolite_detected
Drug metabolism (Cytochrome P450 3A4 [17]): metabolite_detected
inhibition at 5 min, 15 µM (CYP3A4): < 50%
Drug metabolism (Cytochrome P450 3A4 [18]): metabolite_detected
Drug metabolism (Cytochrome P450 3A4 [19]): metabolite_detected
Drug metabolism (Cytochrome P450 3A4 [20]): metabolite_detected
Drug metabolism [21]: 319 ng
IC50 (Cytochrome P450 3A4 [22]): > 15 µM
Drug metabolism [23]: 1114 ng

CCC(C)n1ncn(-c2ccc(N3CCN(c4ccc(OCC(O)C=O)cc4)CC3)cc2)c1=O (centres undefined)
Drug metabolism (Cytochrome P450 3A4 [24]): metabolite_detected
Drug metabolism (Cytochrome P450 3A4 [25]): metabolite_detected
Drug metabolism (Cytochrome P450 3A4 [19]): metabolite_detected

CCC(C)n1ncn(-c2ccc(N3CCN(c4ccc(OCC(=O)CO)cc4)CC3)cc2)c1=O (centres undefined)
Drug metabolism (Cytochrome P450 3A4 [24]): metabolite_detected
Drug metabolism (Cytochrome P450 3A4 [25]): metabolite_detected
Drug metabolism (Cytochrome P450 3A4 [19]): metabolite_detected

CCC(C)n1ncn(-c2ccc(N3CCN(c4ccc(OCC(O)CO)cc4)CC3)cc2)c1=O (centres undefined)
Drug metabolism (Cytochrome P450 3A4 [12]): metabolite_detected
Drug metabolism (Cytochrome P450 3A4 [13]): metabolite_detected
Drug metabolism (Cytochrome P450 3A4 [16]): metabolite_detected
Drug metabolism (Cytochrome P450 3A4 [25]): metabolite_not_detected

CC[C@@H](C)n1ncn(-c2ccc(N3CCN(c4ccc(OC[C@@H]5CO[C@@](Cn6cncn6)(c6ccc(Cl)cc6Cl)O5)cc4)CC3)cc2)c1=O
Drug metabolism (Cytochrome P450 3A4 [1]): metabolite_detected
Drug metabolism (Cytochrome P450 3A4 [2]): metabolite_detected
Drug metabolism (Cytochrome P450 3A4 [3]): metabolite_detected

Source: ChEMBL document CHEMBL3525957, “Stereospecific metabolism of itraconazole by CYP3A4: dioxolane ring scission of azole antifungals” (Drug Metab Dispos, 2012)
